In paper PMC5099097 (Antiviral research, 2016):

Key:
HCMV T3429 (UL54 mutant) = assay: SEAP assay, recombinant GCV-resistant HCMV T3429 on MRC-5 cells; type: cell-based, human cytomegalovirus; settings: Supplemental Table 1 (values not available)
HCMV T3252 (UL97 mutant) = assay: SEAP assay, recombinant GCV-resistant HCMV T3252 on MRC-5 cells; type: cell-based, human cytomegalovirus; settings: Supplemental Table 1 (values not available)
HCMV TB40E [1] = assay: GCV and p5RD alone and combined, TB40E-Luc on MRC-5 cells; type: cell-based, human cytomegalovirus; settings: 3 μM GCV alone
MCMV = settings: relative to p5; ref Dogra et al., 2015; Martin et al., 2013; Wall et al., 2011; cited from earlier work
[2] = set-up: species or system BALB/c mice; settings: mouse, in vivo, iv
HCMV TB40E [3] = assay: Luciferase assay: peptide reduction of HCMV TB40E-Luc infection of MRC-5 cells; type: cell-based, human cytomegalovirus; settings: peptide concentration >200 μM
HCMV TB40E [4] = assay: Luciferase assay: TB40E-Luc infection of MRC-5, HFF, ARPE-19 and HAEC cells; type: cell-based, human cytomegalovirus; settings: 200 μM peptide added 30 min prior to infection, ARPE-19, HAEC
Method in brief: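 At 80–85% confluency, cells (MRC-5, HFF, ARPE-19 or HAEC) got 200 μM peptide in 10% FBS/PBS, or vehicle alone, 30 min before HCMV TB40E (luciferase, UL18 promoter) at ~35–50 pfu (~2500–3000 RLU). Inoculum was removed after 60 min at 37 °C. Cells were lysed after 3 days and luminescence read. Uninfected background was subtracted and values normalized to infected untreated cells. Three experiments, three replicates each.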

| Compound | susceptibility of T3429 to GCV (HCMV T3429 (UL54 mutant)) | susceptibility of T3252 to GCV (HCMV T3252 (UL97 mutant)) | reduction in HCMV infection (HCMV TB40E [1]) | blocks MCMV infection more efficiently than p5 (fold) (MCMV) | time by which the majority of the peptide was excreted or degraded [2] | time retained at high levels in the spleen, liver and kidneys post injection [2] | reduction of HCMV infection (HCMV TB40E [3]) | reduction of HCMV infection in all cell types (HCMV TB40E [4]) |
| --- | --- | --- | --- | --- | --- | --- | --- | --- |
| Nc1nc(O)c2ncn(COC(CO)CO)c2n1 [GCV, ganciclovir] | resistant to high concentrations | resistant to high concentrations | ~ 95% |  |  |  |  |  |
| GGGYSRAQRAQARQARQAQRARGARQ [p5R] |  |  |  | 2 x | ≤ 4 h | rapidly dehalogenated and/or excreted | ≥ 90% | > 80% |
